Sampled rows, rich in hits. Any-hit rate of the full collection: about 3.9%.
AHR act = AHR activators, primary screen, cell-based, luminescence, luciferase reporter, human; activation, % at 5 µM; AHR-responsive luciferase reporter cells; AID 2796, 2010; hit rate 2.5% among 320,000; Aryl hydrocarbon receptor (Homo sapiens), P35869; in the data active means activation above about 47%;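 further: 0% = vehicle wells and 100% = reference agonist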
Target sequence (P35869 whole entry, looked up): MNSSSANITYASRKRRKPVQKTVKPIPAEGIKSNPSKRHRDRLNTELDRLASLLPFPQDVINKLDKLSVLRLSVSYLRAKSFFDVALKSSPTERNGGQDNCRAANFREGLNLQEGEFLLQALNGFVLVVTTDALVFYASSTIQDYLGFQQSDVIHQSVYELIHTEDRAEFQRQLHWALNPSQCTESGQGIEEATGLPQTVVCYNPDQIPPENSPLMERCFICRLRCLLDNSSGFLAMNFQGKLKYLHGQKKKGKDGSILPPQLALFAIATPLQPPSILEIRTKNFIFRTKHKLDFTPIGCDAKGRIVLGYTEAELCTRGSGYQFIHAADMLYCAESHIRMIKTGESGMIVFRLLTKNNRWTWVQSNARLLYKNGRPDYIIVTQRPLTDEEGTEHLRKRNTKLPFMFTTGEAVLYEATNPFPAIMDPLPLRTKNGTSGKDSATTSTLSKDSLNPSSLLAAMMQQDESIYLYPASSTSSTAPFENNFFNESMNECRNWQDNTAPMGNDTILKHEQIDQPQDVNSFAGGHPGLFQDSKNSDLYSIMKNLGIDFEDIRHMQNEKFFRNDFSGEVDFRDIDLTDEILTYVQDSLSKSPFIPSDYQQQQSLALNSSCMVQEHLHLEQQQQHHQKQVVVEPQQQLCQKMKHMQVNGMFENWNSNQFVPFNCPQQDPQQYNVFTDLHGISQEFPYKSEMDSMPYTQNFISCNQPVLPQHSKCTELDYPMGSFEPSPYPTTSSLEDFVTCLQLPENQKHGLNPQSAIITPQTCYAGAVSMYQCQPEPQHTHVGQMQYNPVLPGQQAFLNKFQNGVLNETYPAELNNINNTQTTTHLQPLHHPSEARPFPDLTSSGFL
SR-BI DiI-HDL act = activators of SR-BI mediated DiI-HDL uptake, primary screen, ldlA[mSR-BI] CHO cells, DiI fluorescence. 3 h; 100 = double the neutral-control signal. activation, % at 12.5 µM. hit rate 0.096% among 320,000. AID 504775, 2011;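 active means mean replicate activation of at least 60% and every replicate at or above 60%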;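 further: 0% = median plate neutral-control signal and 100% = twice that signal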
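Material – SR-BI-overexpressing, LDLR-lacking CHO cells · Medium – BSA-supplemented, HEPES-buffered Ham's F12, pH 7.4 · Doses – single concentration · Times – compound with DiI-HDL co-incubation, 3 h at 37 °C · Measured by – bottom-read fluorescence, 550/595 nm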
GAA850 FXN act = FXN promoter activators, primary screen, cell-based, luciferase luminescence, HEK293 lucGAA850; AID 540364, 2011; hit rate 0.56% among 360,000; HEK293 lucGAA850 FXN promoter luciferase reporter, 24 h; percent of 10 µM SAHA response; activation, % at 6 µM;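 active means activation above the average of all compounds screened plus 3 SD, cutoff fixed separately per campaign, cut at about 7.5% in these data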;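 further: 0% = DMSO wells and 100% = 10 µM SAHA wells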
SR-BI DiI inh = inhibitors of SR-BI mediated HDL lipid uptake, primary screen, ldlA[mSR-BI] cells, fluorescence, single point | Scavenger receptor class B member 1 (Mus musculus), Q61009 | ldlA[mSR-BI] CHO cells, DiI-HDL uptake fluorescence, 3 h | inhibition, % at 12.5 µM | hit rate 0.96% among 320,000;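 active means mean replicate inhibition of at least 70% and a set share of replicates each scoring 70 or more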;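 further: 0% = median of neutral control wells and 100% = median of positive control wells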
ABCB6 inh MLPCN = ABCB6 transporter inhibitors, primary screen, K562-ABCB6 cells, flow cytometry, MLPCN library; ATP-binding cassette sub-family B member 6 (Homo sapiens), Q9NP58; K562-ABCB6 porphyrin accumulation, 1 h; stronger effect = lower value; fluorescence ratio to DMSO, % at 10 µM; hit rate 0.19% among 360,000;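 active means fluorescence ratio to DMSO below 75%, the collection mean minus 3 SD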;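 further: signal is porphyrin accumulated inside mitochondria; 100% equals median channel fluorescence of DMSO control wells; lower ratio means ABCB6 inhibition with less porphyrin fluorescence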
HIF activator = HIF pathway transcriptional activators, primary screen, cell-based, U2OS HRE-luciferase, luminescence; U2OS HRE-luciferase reporter; normalized: DMSO 0%, desferrioxamine 100%; activation, % at 7.5 µM (by protocol); hit rate 0.32% among 300,000; AID 1910, 2009;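 active means mean activation of at least 10% of the iron chelator positive control signal, with at least half of replicates also reaching 10%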
AHR act confirm = AHR activators, confirmation, cell-based, luminescence, luciferase reporter, human. shares compounds with AHR act. human cells, AHR-responsive luciferase reporter. activation, % at 9 µM. hit rate 87% among 2,300. AID 2845, 2010; in the data active means activation above about 49%;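 further: HepG2 hepatoma cells carrying a DRE-driven firefly luciferase reporter; 0% = vehicle wells and 100% = reference agonist wells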
PXR counter = human PXR activators, counter-screen for AHR activator project, cell-based, luciferase luminescence. hit rate 88% among 2,300. activation, % at 11.6 µM. shares compounds with AHR act. cell-based PXR reporter; in the data active means activation above about 11%;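 further: human hepatoma DPX-2 cells expressing full-length human PXR; 0% = DMSO and 100% = reference agonist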
The depositor's hits bear a star.

`Cc1oc2cc(OC(=O)c3ccco3)ccc2c(=O)c1-c1nc2ccccc2n1C` gave AHR act 106*, SR-BI DiI-HDL act 0, GAA850 FXN act -1, SR-BI DiI inh 0, ABCB6 inh MLPCN 97, HIF activator 0, AHR act confirm 2 and PXR counter 20*.
For CC(C)C(=O)Nc1ccc(Cl)cc1-c1nc2ccccc2[nH]c1=O the results were AHR act 79*, SR-BI DiI-HDL act 8, GAA850 FXN act 0, SR-BI DiI inh -8, ABCB6 inh MLPCN 105, HIF activator 0, AHR act confirm 76* and PXR counter 12*.
O=C(NNC(=O)c1cccnc1)Nc1ccc(Cl)c(Cl)c1 was read as AHR act 16, SR-BI DiI-HDL act -3, GAA850 FXN act 1, SR-BI DiI inh 3, ABCB6 inh MLPCN 92 and HIF activator 1.
`CCOC(=O)c1c(C)[nH]c(C)c1C(=O)CSc1nc2ccccc2n1CCC#N` gave AHR act 99*, SR-BI DiI-HDL act -9, GAA850 FXN act -1, SR-BI DiI inh 9, ABCB6 inh MLPCN 94, HIF activator 0, AHR act confirm 5 and PXR counter 79*.
For COC(=O)N(NC(=O)C(O)(CCC(C)C)CCC(C)C)c1ccccc1 the results were AHR act 5, SR-BI DiI-HDL act 15, GAA850 FXN act -3, SR-BI DiI inh -15, ABCB6 inh MLPCN 103 and HIF activator 0.
`Cc1csc(=O)n1CCC(=O)OCc1nnc(-c2ccccc2Cl)o1` gave AHR act 2, SR-BI DiI-HDL act -1, GAA850 FXN act 2, SR-BI DiI inh 1 and ABCB6 inh MLPCN 97.
`Cc1ccccc1-c1nc(-c2cccnc2)no1` gave AHR act 107*, SR-BI DiI-HDL act -15, GAA850 FXN act 2, SR-BI DiI inh 15, ABCB6 inh MLPCN 98, HIF activator 2 and AHR act confirm 105*.
C=CCn1c(-c2cc(OC)cc(OC)c2)n[nH]c1=S was read as AHR act 14, SR-BI DiI-HDL act 7, GAA850 FXN act 2, SR-BI DiI inh -7, ABCB6 inh MLPCN 99 and HIF activator -1.
COc1ccccc1NC(=O)c1oc2ccccc2c1NC(=O)c1ccco1 was read as AHR act 35, SR-BI DiI-HDL act -57, GAA850 FXN act 1, SR-BI DiI inh 57, ABCB6 inh MLPCN 99 and HIF activator 0.
Screening O=CN/N=C/c1c(O)ccc2ccccc12 returned AHR act 11, GAA850 FXN act 0, ABCB6 inh MLPCN 104 and HIF activator -1.
Screening CC1CCN(c2nnc(N3CCC(C)CC3)c3ccccc23)CC1 returned AHR act 1, SR-BI DiI-HDL act -58, GAA850 FXN act 1, SR-BI DiI inh 58, ABCB6 inh MLPCN 98 and HIF activator 0.
For COCCCNC(=O)c1sc2ncnc(N3CCc4ccccc4C3)c2c1C the results were AHR act 100*, SR-BI DiI-HDL act -61, GAA850 FXN act -1, SR-BI DiI inh 61, ABCB6 inh MLPCN 97, HIF activator 0, AHR act confirm 82* and PXR counter 20*.
Screening Cn1c(Cc2ccccc2)n[nH]c1=S returned AHR act 0, SR-BI DiI-HDL act -31, GAA850 FXN act 2, SR-BI DiI inh 31, ABCB6 inh MLPCN 101 and HIF activator 1.
Screening CCn1c(SCC(=O)Nc2oc(C)c3c(C)n[nH]c(=O)c23)nc2sc(C)c(C)c2c1=O returned AHR act 10, SR-BI DiI-HDL act 7, GAA850 FXN act 0, SR-BI DiI inh -7, ABCB6 inh MLPCN 98 and HIF activator 0.
COc1ccc([N+](=O)[O-])cc1N/C(=N/S(=O)(=O)c1ccccc1)c1ccccc1 was read as AHR act 113*, SR-BI DiI-HDL act -73, GAA850 FXN act 4, SR-BI DiI inh 73*, ABCB6 inh MLPCN 106, HIF activator 0, AHR act confirm 84* and PXR counter 133*.
For CCC(C)C(NC(=O)C(Cc1ccc(O)cc1)NC(=O)OCc1ccccc1)C(=O)OC (centres undefined) the results were ABCB6 inh MLPCN 85.
`CC(C)(C)c1ccc(C(=O)Nc2nnc(Cc3c[nH]c4ccccc34)s2)cc1` gave AHR act 90*, SR-BI DiI-HDL act -7, GAA850 FXN act 2, SR-BI DiI inh 7, ABCB6 inh MLPCN 97, HIF activator 0, AHR act confirm 88* and PXR counter 14*.
`Cc1nn2c(N3CCN(c4ccccn4)CC3)cc(C(C)C)nc2c1-c1ccccc1` gave SR-BI DiI-HDL act -70, GAA850 FXN act -1, SR-BI DiI inh 70, ABCB6 inh MLPCN 97 and HIF activator -1.
Cc1ccc(-c2ccc(=O)[nH]n2)cc1 was read as AHR act 0, SR-BI DiI-HDL act 23, GAA850 FXN act 2, SR-BI DiI inh -23, ABCB6 inh MLPCN 110 and HIF activator 0.
`c1ccc(-c2nc(NCc3ccco3)c3oc4ccccc4c3n2)cc1` gave AHR act 88*, SR-BI DiI-HDL act -18, GAA850 FXN act 4, SR-BI DiI inh 18, ABCB6 inh MLPCN 91, HIF activator 0, AHR act confirm 105* and PXR counter 35*.
For O=C(Nc1ccccc1)c1cc([N+](=O)[O-])ccc1Cl the results were AHR act 88*, SR-BI DiI-HDL act -42, GAA850 FXN act -1, SR-BI DiI inh 42, ABCB6 inh MLPCN 100, HIF activator 0, AHR act confirm 95* and PXR counter 14*.
CC(=O)c1c(C)[nH]c(C(=O)NCCc2ccccc2)c1C was read as AHR act 116*, SR-BI DiI-HDL act -12, GAA850 FXN act 3, SR-BI DiI inh 12, ABCB6 inh MLPCN 98, HIF activator 2, AHR act confirm 70* and PXR counter 79*.

Screening results as filed in PubChem.
